Calls of active or inactive are those of the source. The rule behind the calls is not given here.
Experiments:
[1] = system: Peritoneal macrophage; test: Cytotoxicity against C57/BL6 mouse peritoneal macrophages assessed as reduction in cell viability at 50 uM after 48 hrs by MTT assay; format: cell-based
[2] = system: RAW264.7; test: Cytotoxicity against mouse RAW264.7 cells assessed as reduction in cell viability at 50 uM after 48 hrs by MTT assay; format: cell-based; conditions: raw264.7, 48 h
Method in brief: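 RAW264.7 cells seeded at 2 x 10⁵/well and grown 24 h, then exposed to 25 or 50 µM (ethanol ≤1%) for 48 h. MTT 0.5 mg/mL added for 2 h at 37 °C, formazan dissolved in DMSO, OD read at 595 nm. Viability given relative to untreated control, mean SD.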

[3] = Antioxidant activity assessed as DPPH radical scavenging activity after 30 mins by spectrophotometric method; format: functional
Method in brief: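 Left 30 min at room temperature in the dark and absorbance read at 510 nm. IC50 taken graphically from the linear range of the concentration versus scavenging plot. Run twice, each in triplicate.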

[4] = system: RAW264.7; test: Antiinflammatory activity in mouse RAW264.7 cells assessed as inhibition of LPS-induced IL-12 production by measuring IL-12 levels incubated with LPS for 1 hr followed by compound addition measured after 48 hrs by ELISA (reference value: 4839.2 +/- 2.2 pg/ml); format: functional
[5] = system: RAW264.7; test: Antiinflammatory activity in mouse RAW264.7 cells assessed as inhibition of LPS-induced TNFalpha production by measuring TNFalpha levels incubated with LPS for 1 hr followed by compound addition measured after 48 hrs by ELISA (reference value: 58.6 +/- 7.4 ng/ml); format: functional
[6] = system: Murine T-cell line; test: Antiproliferative activity against Con-A-induced T cells isolated from splenocytes of C57/BL6 mouse at 50 uM incubated with Con-A for 1 hr followed by compound addition measured after 72 hrs by MTT assay; format: functional, cell-based
Method in brief: (§1)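 C57BL/6 splenocytes (1x10⁵/well) cultured in RPMI 1640 with 10% FBS. Stimulated 1 h with Con A 5 µg/mL (T cells) or E. coli LPS 1 µg/mL (B cells) at 37°C, 5% CO₂. Treated at 50 µM and cultured 72 h more, then read by MTT. Expressed as % proliferation relative to untreated stimulated cells.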

[7] = system: RAW264.7; test: Antiinflammatory activity in mouse RAW264.7 cells assessed as inhibition of LPS-induced CCL-2 production by measuring CCL-2 levels incubated with LPS for 1 hr followed by compound addition measured after 48 hrs by ELISA (reference value: 12.73 +/- 0.10 ng/ml); format: functional
[8] = system: J774.A1; test: Antiinflammatory activity in mouse J774A.1 cells assessed as inhibition of LPS-induced IL-1beta production by measuring IL-1beta levels incubated with LPS for 1 hr followed by compound addition measured after 24 hrs by ELISA (reference value: 382.3 +/- 50 pg/ml); format: functional
[9] = system: RAW264.7; test: Antiinflammatory activity in mouse RAW264.7 cells assessed as inhibition of LPS-induced IL-6 production by measuring IL-6 levels incubated with LPS for 1 hr followed by compound addition measured after 48 hrs by ELISA (reference value: 2.9 +/- 0.3 ng/ml); format: functional
[10] = system: RAW264.7; test: Immunomodulatory activity in LPS-stimulated mouse RAW264.7 cells assessed as decrease in CD80 expression at 50 uM incubated with LPS for 1 hr followed by compound addition measured after 24 hrs by flow cytometry; format: functional, cell-based
Method in brief: (§2)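 RAW 264.7 cells (4 x 10⁵/well, triplicate) given E. coli LPS 1 µg/mL for 1 h, then treated at 50 µM for 24 h. Cells Fc-blocked with anti-CD16/32 and stained with FITC anti-CD80, anti-CD86 or anti-MHC II (I-A^b). Two independent experiments.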

[11] = system: RAW264.7; test: Immunomodulatory activity in LPS-stimulated mouse RAW264.7 cells assessed as decrease in MHC-2 expression at 50 uM incubated with LPS for 1 hr followed by compound addition measured after 24 hrs by flow cytometry; format: functional, cell-based; method in brief: as §2
[12] = system: B-cell line; test: Antiproliferative activity against LPS-induced B cells isolated from splenocytes of C57/BL6 mouse at 50 uM incubated with LPS for 1 hr followed by compound addition measured after 72 hrs by MTT assay; format: functional, cell-based; method in brief: as §1
[13] = system: RAW264.7; test: Antiinflammatory activity in mouse RAW264.7 cells assessed as inhibition of LPS/IFNgamma-induced NO production by measuring NO levels incubated with LPS/IFNgamma for 1 hr followed by compound addition measured after 48 hrs by Griess assay (reference value: 55 +/- 2.6 microM); format: functional
[14] = system: Mus musculus; test: Inhibition of IL-6 production in ear tissue of croton oil-induced Balb/c mouse ear edema model at 0.1 mg/ear administered topically immediately post croton oil treatment by ELISA; format: functional, organism-based
Method in brief: (§3)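 Half of each ear plug from the 4 h croton oil edema test (topical 0.1 mg/ear) was homogenized in extraction buffer (BSA 0.5%, PMSF 0.1%, […], EDTA 10mM, aprotinin 20kIU/ml) and spun at 440g for 15 min at 4 °C. IL-1β, IL-6 or CCL-2 in the supernatant measured by ELISA.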

[15] = system: Mus musculus; test: Inhibition of CCL-2 production in ear tissue of croton oil-induced Balb/c mouse ear edema model at 0.1 mg/ear administered topically immediately post croton oil treatment by ELISA; format: functional, organism-based; method in brief: as §3
[16] = system: Mus musculus; test: Effect on IL-1beta production in ear tissue of croton oil-induced Balb/c mouse ear edema model at 0.1 mg/ear administered topically immediately post croton oil treatment by ELISA; format: functional, organism-based; method in brief: as §3
[17] = system: Mus musculus; test: Inhibition of myeloperoxidase activity in ear tissue of croton oil-induced Balb/c mouse ear edema model at 0.1 mg/ear administered topically immediately post croton oil treatment by spectrophotometric method; format: functional, organism-based
Method in brief: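 Ear tissue homogenized in PBS and the pellet resuspended in 0.5% HTAB, then given 3 freeze/thaw cycles. Cleared supernatant mixed 1:1 with 6 mM o-phenylenediamine in 10 mM citrate pH 4.5, with 20% H₂O₂ added. Stopped after 15 min with 1 M H₂SO₄ and read spectrophotometrically.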

[18] = system: RAW264.7; test: Cytotoxicity against mouse RAW264.7 cells assessed as reduction in cell viability at >= 100 uM after 48 hrs by MTT assay; format: cell-based; conditions: raw264.7, 48 h
[19] = system: Mus musculus; test: Antiinflammatory activity in Balb/c mouse ear edema model assessed as inhibition of croton oil-induced ear edema at 0.1 mg/ear administered topically immediately post croton oil treatment and measured after 4 hrs relative to control; format: functional
Method in brief: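 Female Balb/c mice 8–10 weeks old (n = 6/group). 20 µL of 2.5% v/v croton oil applied to the inner surface of the right ear, acetone vehicle to the left. Treatment given topically straight after, 0.1 mg/ear in 20 µL, with acetone as negative control. Killed at 4 h and 6 mm plugs taken from both ears. Edema read as right minus left ear plug weight, mean S.D.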

[20] = system: Mus musculus; test: Antiinflammatory activity in croton oil-induced Balb/c mouse ear edema model assessed as inhibition of leucocyte infiltration at 0.1 mg/ear administered topically immediately post croton oil treatment and measured after 4 hrs by hematoxylin and eosin staining based light microscopic method; format: functional, organism-based
Method in brief: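 Ear plugs from the 4 h croton oil edema test in Balb/c mice were fixed 24 h in 70% ethanol, kept in 10% formalin, paraffin-embedded and cut at 4 µm. Sections stained with H&E and leucocyte infiltration judged qualitatively by light microscopy at 400x.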

[21] = system: RAW264.7; test: Antiinflammatory activity in mouse RAW264.7 cells assessed as inhibition of LPS/IFNgamma-induced NO production at 50 uM incubated with LPS/IFNgamma for 1 hr followed by compound addition measured after 48 hrs by Griess assay relative to control; format: functional
[22] = system: RAW264.7; test: Immunomodulatory activity in LPS-stimulated mouse RAW264.7 cells assessed as decrease in CD86 expression at 50 uM incubated with LPS for 1 hr followed by compound addition measured after 24 hrs by flow cytometry; format: functional, cell-based; method in brief: as §2

Structure (SMILES)	Activity [1]	Activity [2]	IC50 [3] [µM]	Activity [4] [pg/mL]	Activity [5] [ng/mL]	Activity [6]	Activity [7] [ng/mL]	Activity [8] [pg/mL]	Activity [9] [ng/mL]	Activity [10]	Activity [11]	Activity [12]	Activity [13] [µM]	inhibition at 50 µM [21] [%]	further results
COc1ccc(/C=N/Nc2ccccc2)c(O)c1	Toxic	Toxic													
O=C(O)c1ccccc1/C=N/c1ccccc1O			34.1	34	57.4	Active	6.1	76.7	2.3	inactive	inactive	Active	22.6		
Oc1ccc(/C=C/c2cc(O)cc(O)c2)cc1 [RESVERATROL]		Non-Toxic	65.6	1036	31	Active	6.6	159.7	1.6	Active	inactive	Active	44.5	25	inhibition [14]: inactive; inhibition [15]: inactive; Activity [16]: inactive; inhibition [17]: Active; Activity [18]: Toxic; inhibition (INH) [19]: 40%; inhibition of leucocyte infiltration (qualitative) [20]: Active; Activity [22]: Active
O=[N+]([O-])c1ccc(N/N=C/c2cc(Br)ccc2O)c([N+](=O)[O-])c1	Toxic	Toxic													
COc1ccc(/C=N/Nc2ccc([N+](=O)[O-])cc2[N+](=O)[O-])cc1O	Toxic	Toxic													
COc1ccc(/C=N/c2ccccc2O)cc1O			34.5	7.7	60.5		9.7	120.3	2.4	Active	inactive		8.1	90	
COc1ccc(/C=N/c2ccccc2O)cc1			45.8	4.7	44.2	Active	7.9	88.2	2.1	Active	inactive	Active	4.8	90	inhibition [14]: Active; inhibition [15]: Active; Activity [16]: inactive; inhibition [17]: Active; inhibition (INH) [19]: 40%; inhibition of leucocyte infiltration (qualitative) [20]: Active; Activity [22]: Active
O=C(O)c1ccc(/C=N/Nc2ccc([N+](=O)[O-])cc2[N+](=O)[O-])cc1	Toxic	Toxic													
C[C@@H]1C[C@H]2[C@@H]3CCC4=CC(=O)C=C[C@]4(C)[C@@]3(F)[C@@H](O)C[C@]2(C)[C@@]1(O)C(=O)CO [DEXAMETHASONE]															inhibition (INH) [19]: 90%; inhibition of leucocyte infiltration (qualitative) [20]: Active
Oc1ccc(/C=N/c2ccccc2O)c(O)c1			49.1	9.3	44.8		5.5	188.3	2.3	Active	inactive		14.6	90	
O=[N+]([O-])c1ccc(/C=N/c2ccccc2S)cc1	Toxic	Toxic													
O=C(O)c1ccc(/C=N/Nc2ccccc2)cc1	Toxic	Toxic													
Oc1ccccc1/C=N/c1ccccc1O			35.9	5.5	58.4	Active	7.2	62.3	2.5	inactive	inactive	Active	5.9	90	
O=C(O)c1ccc(/C=N/c2ccccc2O)cc1			36.6	12.7	30.6	Active	3.7	53.4	2.2	Active	inactive	Active	9.5	90	inhibition [14]: Active; inhibition [15]: Active; Activity [16]: inactive; inhibition [17]: Active; inhibition (INH) [19]: 40%; inhibition of leucocyte infiltration (qualitative) [20]: Active; Activity [22]: Active
